Experimental data taken from publication PMC3517043 (ChemMedChem, 2012).
Converted amounts (≈) assume the structure as drawn. Like-named read-outs stand apart in the source and are kept apart here. Square brackets hold non-standard residues; d marks the D form. Ends that are not written are not given here. Peptide text beside a SMILES is read from it. NMeI = CC[C@H](C)[C@H](NC)C(=O)O; NMeV = CN[C@H](C(=O)O)C(C)C; NMeA = CN[C@@H](C)C(=O)O; Sar = CNCC(=O)O

Columns and labels:
[1] = Solubility by filtration assay; format: physicochemical; conditions: pH 7.4
[2] = system: differentiated PC-12 cells; assay: Toxicity of peptides alone, MTT cell viability assay; format: cell-based, rat; conditions: peptide alone at 50 μM, 24 h
Outline: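 PC-12 cells differentiated with nerve growth factor (50 ng/mL) for 48 h. Peptide dissolved in a small amount of 60 mM NaOH, diluted to 50 μM in culture medium, and incubated alone with cells for 24 h. Viability read by MTT kit. Controls were NaOH at matching concentration and medium alone. Percentage viability was scaled to 1 μM staurosporine, taken as 100% loss.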

[3] = system: Aβ42-induced toxicity in differentiated PC-12 cells; format: cell-based, rat; conditions: for IC50: 24 h; for Decrease in activity relative to the corresponding N-Me-A analogue (MTT): original side-chain restored versus N-Me-A at the same position
[4] = system: Aβ42-induced toxicity in differentiated PC-12 cells; format: cell-based, rat; conditions: for IC50: 48 h; for Decrease in activity relative to the corresponding N-Me-A analogue (LDH): original side-chain restored versus N-Me-A at the same position
[5] = system: Aβ42; conditions: read-out: IC50, inhibition of Aβ42 hexamer formation; photo-induced cross-linking of unmodified proteins; cited from earlier work
[6] = system: mouse primary hippocampal neurons; conditions: cited from earlier work

Row | Molecule | solubility at 1 min ([1]; 10 mM sodium phosphate buffer) [µM] | IC50 [3] [µM] | IC50 [4] [µM] | other results
1 | CC[C@H](C)[C@H](N)C(=O)N[C@H](C(=O)NCC(=O)N(C)[C@@H](C)C(=O)N[C@@H](CCSC)C(=O)N[C@H](C(=O)NCC(=O)NCC(=O)N[C@H](C(=O)N[C@H](C(=O)N[C@H](C(=O)N[C@@H](C)C(=O)O)[C@@H](C)CC)C(C)C)C(C)C)C(C)C)[C@@H](C)CC [[N-Me-A4]Aβ(31–42), IIG-(N-Me)A-MVGGWIA] (H-IIG[NMeA]MVGGVVIA-OH; N-terminus assumed) | 127 ± 37 (≈ 141 µg/mL) |  |  | 
2 | CC[C@H](C)[C@H](NC(=O)[C@H](C)NC)C(=O)NCC(=O)N[C@@H](CC(C)C)C(=O)N[C@@H](CCSC)C(=O)N[C@H](C(=O)NCC(=O)NCC(=O)N[C@H](C(=O)N[C@H](C(=O)N[C@H](C(=O)N[C@@H](C)C(=O)O)[C@@H](C)CC)C(C)C)C(C)C)C(C)C [[N-Me-A1]Aβ(31–42), (N-Me)A-IGLMVGGWIA] (H-[NMeA]IGLMVGGVVIA-OH; N-terminus assumed) | 8 ± 1 (≈ 8.91 µg/mL) |  |  | Toxicity of the peptide itself (cell viability, MTT) [2]: toxic
3 | CC[C@H](C)[C@H](N)C(=O)N[C@H](C(=O)NCC(=O)N[C@@H](CC(C)C)C(=O)N[C@@H](CCSC)C(=O)N[C@H](C(=O)NCC(=O)NCC(=O)N(C)[C@@H](C)C(=O)N[C@H](C(=O)N[C@H](C(=O)N[C@@H](C)C(=O)O)[C@@H](C)CC)C(C)C)C(C)C)[C@@H](C)CC [[N-Me-A9]Aβ(31–42), IIGLMVGG-(N-Me)A-VIA] (H-IIGLMVGG[NMeA]VIA-OH; N-terminus assumed) | 115 ± 21 (≈ 130 µg/mL) | 6 ± 1 | 7 ± 1 | Improvement of IC50 relative to the parent peptide (MTT) ([3]; relative to Aβ(31–42)): 3 fold; Improvement of IC50 relative to the parent peptide (LDH) ([4]; relative to Aβ(31–42)): 6 fold
4 | CC[C@H](C)[C@H](N)C(=O)N(C)[C@@H](C)C(=O)NCC(=O)N[C@@H](CC(C)C)C(=O)N[C@@H](CCSC)C(=O)N[C@H](C(=O)NCC(=O)NCC(=O)N[C@H](C(=O)N[C@H](C(=O)N[C@H](C(=O)N[C@@H](C)C(=O)O)[C@@H](C)CC)C(C)C)C(C)C)C(C)C [[N-Me-A2]Aβ(31–42), I-(N-Me)A-GLMVGGWIA] (H-I[NMeA]GLMVGGVVIA-OH; N-terminus assumed) | 101 ± 18 (≈ 112 µg/mL) |  |  | 
5 | CC[C@H](C)[C@H](NC)C(=O)N[C@H](C(=O)NCC(=O)N[C@@H](CC(C)C)C(=O)N[C@@H](CCSC)C(=O)N[C@H](C(=O)NCC(=O)NCC(=O)N[C@H](C(=O)N[C@H](C(=O)N[C@H](C(=O)N[C@@H](C)C(=O)O)[C@@H](C)CC)C(C)C)C(C)C)C(C)C)[C@@H](C)CC [[N-Me-I1]Aβ3(31–42), (N-Me)I-IGLMVGGWIA] (H-[NMeI]IGLMVGGVVIA-OH; N-terminus assumed) | 7 ± 1 (≈ 8.09 µg/mL) |  |  | Toxicity of the peptide itself (cell viability, MTT) ([2]; listed as [N-Me-I1]Aβ(31–42)): as toxic as [N-Me-A1]Aβ(31–42)
6 | CC[C@H](C)[C@H](N)C(=O)N[C@H](C(=O)NCC(=O)N[C@@H](CC(C)C)C(=O)N[C@@H](CCSC)C(=O)N[C@H](C(=O)NCC(=O)N(C)[C@@H](C)C(=O)N[C@H](C(=O)N[C@H](C(=O)N[C@H](C(=O)N[C@@H](C)C(=O)O)[C@@H](C)CC)C(C)C)C(C)C)C(C)C)[C@@H](C)CC [[N-Me-A8]Aβ(31–42), IIGLMVG-(N-Me)A-WIA] (H-IIGLMVG[NMeA]VVIA-OH; N-terminus assumed) | 41 ± 12 (≈ 48 µg/mL) | 12 ± 1 | 14 ± 1 | 
7 | CC[C@H](C)[C@H](N)C(=O)N[C@H](C(=O)NCC(=O)N[C@@H](CC(C)C)C(=O)N[C@@H](CCSC)C(=O)N[C@H](C(=O)NCC(=O)NCC(=O)N[C@H](C(=O)N[C@H](C(=O)N(C)[C@@H](C)C(=O)N[C@@H](C)C(=O)O)C(C)C)C(C)C)C(C)C)[C@@H](C)CC [[N-Me-A11]Aβ(31–42), IIGLMVGGW-(N-Me)A-A] (H-IIGLMVGGVV[NMeA]A-OH; N-terminus assumed) | 86 ± 22 (≈ 95.8 µg/mL) | 10 ± 1 | 37 ± 3 | 
8 | CC[C@H](C)[C@H](N)C(=O)N[C@H](C(=O)N(C)CC(=O)N[C@@H](CC(C)C)C(=O)N[C@@H](CCSC)C(=O)N[C@H](C(=O)NCC(=O)NCC(=O)N[C@H](C(=O)N[C@H](C(=O)N[C@H](C(=O)N[C@@H](C)C(=O)O)[C@@H](C)CC)C(C)C)C(C)C)C(C)C)[C@@H](C)CC [[N-Me-G3]Aβ(31–42), II-(N-Me)G-LMVGGWIA] | 118 ± 11 (≈ 136 µg/mL) | 26 ± 1 |  | Decrease in activity relative to the corresponding N-Me-A analogue (MTT) [3]: 1.4 fold
9 | CC[C@H](C)[C@H](N)C(=O)N[C@H](C(=O)NCC(=O)N[C@@H](CC(C)C)C(=O)N[C@@H](CCSC)C(=O)N[C@H](C(=O)NCC(=O)NCC(=O)N[C@H](C(=O)N[C@H](C(=O)N[C@H](C(=O)N(C)[C@@H](C)C(=O)O)[C@@H](C)CC)C(C)C)C(C)C)C(C)C)[C@@H](C)CC [[N-Me-A12]Aβ(31–42)] (H-IIGLMVGGVVI[NMeA]-OH; N-terminus assumed) | 28 ± 13 (≈ 32.4 µg/mL) |  |  | 
10 | CC[C@H](C)[C@H](N)C(=O)N[C@H](C(=O)NCC(=O)N[C@@H](CC(C)C)C(=O)N[C@@H](CCSC)C(=O)N[C@H](C(=O)NCC(=O)NCC(=O)N[C@H](C(=O)N(C)[C@@H](C)C(=O)N[C@H](C(=O)N[C@@H](C)C(=O)O)[C@@H](C)CC)C(C)C)C(C)C)[C@@H](C)CC [[N-Me-A10]Aβ(31–42), IIGLMVGGV-(N-Me)A-IA] |  |  |  | solubility at 1 min [1]: 121 ± 28 µM (≈ 136 µg/mL)
11 | IIGLMVGGVVIA-OH [Aβ(31–42), IIGLMVGGVVIA] |  | 18 ± 1 | 43 ± 2 | solubility at 1 min [1]: 25 ± 4 µM; IC50 [5]: 23 ± 4 µM; Rescue from Aβ42-induced inhibition of miniature excitatory postsynaptic current frequency [6]: rescued
12 | CC[C@H](C)[C@H](N)C(=O)N[C@H](C(=O)NCC(=O)N[C@@H](CC(C)C)C(=O)N[C@@H](CCSC)C(=O)N[C@H](C(=O)NCC(=O)NCC(=O)N(C)[C@H](C(=O)N[C@H](C(=O)N[C@H](C(=O)N[C@@H](C)C(=O)O)[C@@H](C)CC)C(C)C)C(C)C)C(C)C)[C@@H](C)CC [[N-Me-V9]Aβ(31–42), IIGLMVGG-(N-Me)V-VIA] (H-IIGLMVGG[NMeV]VIA-OH; N-terminus assumed) | 136 ± 18 (≈ 157 µg/mL) | 6 ± 1 | 67 ± 8 | Decrease in activity relative to the corresponding N-Me-A analogue (LDH) [4]: 9.6 fold
13 | CC[C@H](C)[C@H](N)C(=O)N[C@H](C(=O)NCC(=O)N[C@@H](CC(C)C)C(=O)N(C)[C@@H](C)C(=O)N[C@H](C(=O)NCC(=O)NCC(=O)N[C@H](C(=O)N[C@H](C(=O)N[C@H](C(=O)N[C@@H](C)C(=O)O)[C@@H](C)CC)C(C)C)C(C)C)C(C)C)[C@@H](C)CC [[N-Me-A5]Aβ(31–42), IIGL-(N-Me)A-VGGWIA] (H-IIGL[NMeA]VGGVVIA-OH; N-terminus assumed) | 105 ± 20 (≈ 115 µg/mL) |  |  | 
14 | CC[C@H](C)[C@H](N)C(=O)N[C@H](C(=O)NCC(=O)N[C@@H](CC(C)C)C(=O)N[C@@H](CCSC)C(=O)N[C@H](C(=O)NCC(=O)N(C)CC(=O)N[C@H](C(=O)N[C@H](C(=O)N[C@H](C(=O)N[C@@H](C)C(=O)O)[C@@H](C)CC)C(C)C)C(C)C)C(C)C)[C@@H](C)CC [[N-Me-G8]Aβ(31–42), IIGLMVG-(N-Me)G-WIA] (H-IIGLMVG[Sar]VVIA-OH; N-terminus assumed) | 18 ± 2 (≈ 20.8 µg/mL) | 28 ± 1 | 71 ± 20 | Decrease in activity relative to the corresponding N-Me-A analogue (MTT) [3]: 2.3 fold; Decrease in activity relative to the corresponding N-Me-A analogue (LDH) [4]: 5.0 fold
15 | CC[C@H](C)[C@H](N)C(=O)N[C@H](C(=O)NCC(=O)N[C@@H](CC(C)C)C(=O)N[C@@H](CCSC)C(=O)N(C)[C@@H](C)C(=O)NCC(=O)NCC(=O)N[C@H](C(=O)N[C@H](C(=O)N[C@H](C(=O)N[C@@H](C)C(=O)O)[C@@H](C)CC)C(C)C)C(C)C)[C@@H](C)CC [[N-Me-A6]Aβ(31–42), IIGLM-(N-Me)A-GGWIA] (H-IIGLM[NMeA]GGVVIA-OH; N-terminus assumed) | 87 ± 18 (≈ 98.1 µg/mL) |  |  | 
16 | CC[C@H](C)[C@H](N)C(=O)N[C@H](C(=O)NCC(=O)N[C@@H](CC(C)C)C(=O)N[C@@H](CCSC)C(=O)N[C@H](C(=O)N(C)[C@@H](C)C(=O)NCC(=O)N[C@H](C(=O)N[C@H](C(=O)N[C@H](C(=O)N[C@@H](C)C(=O)O)[C@@H](C)CC)C(C)C)C(C)C)C(C)C)[C@@H](C)CC [[N-Me-A7]Aβ(31–42), IIGLMV-(N-Me)A-GWIA] (H-IIGLMV[NMeA]GVVIA-OH; N-terminus assumed) | 88 ± 14 (≈ 103 µg/mL) |  |  | 
17 | CC[C@H](C)[C@H](N)C(=O)N[C@H](C(=O)NCC(=O)N[C@@H](CC(C)C)C(=O)N[C@@H](CCSC)C(=O)N[C@H](C(=O)NCC(=O)NCC(=O)N[C@H](C(=O)N[C@H](C(=O)N(C)[C@H](C(=O)N[C@@H](C)C(=O)O)[C@@H](C)CC)C(C)C)C(C)C)C(C)C)[C@@H](C)CC [[N-Me-I11]Aβ3(31–42), IIGLMVGGW-(N-Me)I-A] (H-IIGLMVGGVV[NMeI]A-OH; N-terminus assumed) | 132 ± 34 (≈ 153 µg/mL) | 13 ± 1 | 49 ± 3 | 
18 | CC[C@H](C)[C@H](N)C(=O)N[C@H](C(=O)N(C)[C@@H](C)C(=O)N[C@@H](CC(C)C)C(=O)N[C@@H](CCSC)C(=O)N[C@H](C(=O)NCC(=O)NCC(=O)N[C@H](C(=O)N[C@H](C(=O)N[C@H](C(=O)N[C@@H](C)C(=O)O)[C@@H](C)CC)C(C)C)C(C)C)C(C)C)[C@@H](C)CC [[N-Me-A3]Aβ(31–42), II-(N-Me)A-LMVGGWIA] | 102 ± 16 (≈ 119 µg/mL) | 18 ± 1 | 34 ± 3 | 
